Data from ChEMBL document CHEMBL1141349, “Cytochrome P3A4 inhibitors and other constituents of Fibraurea tinctoria” (J Nat Prod, 2007).

Target: Cytochrome P450 3A4 (Homo sapiens, UniProt P08684)
Experiment: Inhibition of human CYP3A4 expressed in Escherichia coli assessed as inhibition of nifedipine oxidation
Assay type: ADME
How it was run: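 Bicistronic human CYP3A4 expressed in E. coli DH5; bacterial membrane fractions (sonication, differential centrifugation) stored at -75 °C, P450 content by CO-difference spectroscopy. Nifedipine substrate with 100 pmol P450 per incubation, 37 °C shaking waterbath; pyridine metabolite quantified by HPLC.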

Chain of Cytochrome P450 3A4 (P08684 whole entry): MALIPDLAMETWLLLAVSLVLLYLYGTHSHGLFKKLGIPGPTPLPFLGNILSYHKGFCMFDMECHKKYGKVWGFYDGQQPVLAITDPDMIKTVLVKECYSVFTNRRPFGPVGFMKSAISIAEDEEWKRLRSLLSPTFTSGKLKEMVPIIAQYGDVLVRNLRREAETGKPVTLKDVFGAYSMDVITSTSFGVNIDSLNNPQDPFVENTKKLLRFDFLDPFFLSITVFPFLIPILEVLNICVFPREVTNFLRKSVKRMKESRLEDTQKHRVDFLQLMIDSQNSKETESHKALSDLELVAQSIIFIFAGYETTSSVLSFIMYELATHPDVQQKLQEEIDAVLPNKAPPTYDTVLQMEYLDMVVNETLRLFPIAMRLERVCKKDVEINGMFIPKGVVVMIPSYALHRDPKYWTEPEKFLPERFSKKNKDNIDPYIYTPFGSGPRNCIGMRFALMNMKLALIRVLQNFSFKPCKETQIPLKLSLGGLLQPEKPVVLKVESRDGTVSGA

| Compound | IC50 |
| --- | --- |
| C[C@H](C[C@@H](O)[C@](C)(O)[C@H]1CC[C@@]2(O)C3=CC(=O)[C@@H]4C[C@@H](O)[C@@H](O)C[C@]4(C)[C@H]3CC[C@]12C)C(C)(C)O [MAKISTERONE A] | > 100 µM |
| COc1cc2c(cc1O)-c1cc3ccc(O)c(OC)c3c[n+]1CC2 [STEPHARANINE] | > 2.5 µM |
| COc1cc2c(cc1OC)-c1cc3ccc(OC)c(OC)c3c[n+]1CC2 [PALMATINE CHLORIDE] | 0.9 µM |
| COc1cc2c(cc1O)-c1cc3ccc(OC)c(OC)c3c[n+]1CC2 [COLUMBAMINE] | 30.6 µM |
| C[C@H](C[C@@H](O)[C@](C)(O)[C@H]1CC[C@@]2(O)C3=CC(=O)[C@@H]4C[C@@H](O[C@@H]5O[C@H](CO)[C@@H](O)[C@H](O)[C@H]5O)[C@@H](O)C[C@]4(C)[C@H]3CC[C@]12C)C(C)(C)O [FIBRAURECDYSIDE A] | > 100 µM |

Now from value to compound:

| IC50 | Compound |
| --- | --- |
| > 100 µM | C[C@@]12C[C@H](c3ccoc3)OC(=O)C1=CC[C@]1(C)[C@H]2[C@H]2C=C[C@]1(O[C@@H]1O[C@H](CO)[C@@H](O)[C@H](O)[C@H]1O)C(=O)O2 [FIBLEUCINOSIDE] |
| > 100 µM | C[C@@]12[C@H]3CC=C[C@@]1(O[C@@H]1O[C@H](CO)[C@@H](O)[C@H](O)[C@H]1O)C(=O)O[C@@H]2C[C@]1(O)C(=O)O[C@H](c2ccoc2)C[C@@]31C [EPI-FIBRAURETINOSIDE A] |
| > 100 µM | C[C@@]12[C@H]3CC=C[C@]1(O[C@@H]1O[C@H](CO)[C@@H](O)[C@H](O)[C@H]1O)C(=O)O[C@@H]2C[C@]1(O)C(=O)O[C@H](c2ccoc2)C[C@@]31C [FIBRAURETINOSIDE A] |
| > 100 µM | C[C@@]12C[C@H](c3ccoc3)OC(=O)[C@@H]1[C@@H](O)C[C@]1(C)[C@H]2[C@@H]2OC(=O)[C@@]1(O)[C@H]1O[C@@H]21 [FIBRAURETIN A] |
| > 100 µM | C[C@@]12C[C@H](c3ccoc3)OC(=O)C1=CC[C@]1(C)[C@H]2[C@@H]2OC(=O)[C@@]1(O[C@@H]1O[C@H](CO)[C@@H](O)[C@H](O)[C@H]1O)[C@H]1O[C@@H]21 [FIBRAURINOSIDE] |
| > 100 µM | C[C@@]12C[C@H](c3ccoc3)OC(=O)[C@@H]1CC[C@@]1(CO[C@@H]3O[C@H](CO)[C@@H](O)[C@H](O)[C@H]3O)C(=O)C=CC[C@H]12 |
